Reference: PMC8317634 (Journal of the Endocrine Society, 2021)

Assays:
[1] = system: recombinant NEP; assay: ANP degradation by recombinant NEP; type: biochemical; details: MALDI-TOF
[2] = system: healthy young men; assay: Single dose of sacubitril/valsartan; type: in vivo, human; details: valsartan alone 206 mg; n = 3
Method in brief: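 Healthy men meeting the crossover-trial inclusion criteria (n = 3) received valsartan 206 mg 30 min before a solid mixed meal (42 g carbohydrate, 25 g fat, 26 g protein), or the meal alone, on separate occasions. Blood was drawn at –60, –15, 0, 30, 45, 90 and 180 min. Plasma glucagon was measured by validated 2-site enzyme immunoassay, and the postprandial response was expressed as incremental AUC.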

[3] = system: male C57BL/6JRj mice; assay: Oral amino acid challenge in male mice treated with sacubitril; type: in vivo; details: AA challenge, n = 6
Method in brief: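 Male C57BL/6JRj mice (~22 g) were acclimatized for at least 1 week. At –30 min they received sacubitril (0.7 nmol/g BW; DMSO stock diluted in PBS) or vehicle (PBS, 0.7% DMSO) by oral gavage. Amino acids (34 mg, Vamin solution) were gavaged at 0 min. Tail blood was sampled at 0, 10, 15, 30, 60 and 180 min for glucometer glucose and EDTA plasma. Plasma glucagon was measured by two-site enzyme immunoassay; L-amino acids and urea by kits.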

[4] = system: female C57BL/6JRj mice; assay: Female mice given water instead of amino acids; type: in vivo; details: sacubitril coadministered with vehicle, GRA or Ex9-39 vs these alone; n = 3
Method in brief: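 Female C57BL/6JRj mice were fasted 3 h with free water. They received GRA (100 mg/kg, oral gavage suspension) or its vehicle at –180 min, or Ex9-39 (100 µg i.p.) at –15 min. Sacubitril (0.7 nmol/g BW, oral gavage; DMSO diluted in PBS) or PBS/0.7% DMSO was given at –30 min, then water at 0 min. Retrobulbar blood was taken at 0–180 min for plasma glucagon by 2-site enzyme immunoassay.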

[5] = target: T1, NEP activity (Mus musculus, UniProt Q61391); assay: Inhibition of NEP activity in mice by oral sacubitril; type: in vivo; details: sacubitril 0.7 nmol/g BW, oral gavage; data not shown
T1 sequence (Q61391 1-750): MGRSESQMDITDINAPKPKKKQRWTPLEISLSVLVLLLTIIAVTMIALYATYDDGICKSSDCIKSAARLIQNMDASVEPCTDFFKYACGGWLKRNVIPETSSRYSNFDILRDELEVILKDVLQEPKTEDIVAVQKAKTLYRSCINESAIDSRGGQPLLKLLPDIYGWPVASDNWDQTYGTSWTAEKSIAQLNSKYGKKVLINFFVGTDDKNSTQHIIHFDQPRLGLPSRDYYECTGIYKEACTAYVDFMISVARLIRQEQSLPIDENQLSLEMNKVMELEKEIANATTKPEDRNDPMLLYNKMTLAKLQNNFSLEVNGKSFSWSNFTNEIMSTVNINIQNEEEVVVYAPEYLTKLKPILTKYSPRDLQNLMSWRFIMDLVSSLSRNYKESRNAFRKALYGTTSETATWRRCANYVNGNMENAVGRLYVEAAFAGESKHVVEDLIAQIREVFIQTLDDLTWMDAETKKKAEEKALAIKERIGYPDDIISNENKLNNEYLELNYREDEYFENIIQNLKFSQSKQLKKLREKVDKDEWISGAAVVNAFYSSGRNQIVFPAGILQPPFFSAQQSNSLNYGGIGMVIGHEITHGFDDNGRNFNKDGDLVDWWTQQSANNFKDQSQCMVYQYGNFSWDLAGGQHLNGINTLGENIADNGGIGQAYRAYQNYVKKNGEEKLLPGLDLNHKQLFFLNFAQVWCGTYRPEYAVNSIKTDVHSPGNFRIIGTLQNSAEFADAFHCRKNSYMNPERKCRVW

[6] = system: GLP-1R^–/– mice and GLP-1R^+/+ mice; type: in vivo; details: sacubitril at -30 min, AAs 34 mg oral
[7] = used to correct the oral dose; species and source not given; cited from earlier work
[8] = system: female C57BL/6JRj mice; assay: Oral amino acid challenge in female mice treated with sacubitril, GRA or Ex9-39; type: in vivo; details: AAs 34 mg oral
Method in brief: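 Female C57BL/6JRj mice (n = 7-10) were fasted 3 h. They were pretreated with GRA vehicle or GRA (100 mg/kg oral) at –180 min, or Ex9-39 (100 µg i.p.) at –15 min. Sacubitril (oral gavage) or PBS/0.7% DMSO was given at –30 min. An amino-acid mixture (34 mg, oral gavage) followed at 0 min. Blood glucose was measured from tail bleeds by handheld glucometer at 0, 10, 15, 30, 60 and 180 min.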

[9] = system: individuals with obesity and hypertension; assay: 8 weeks treatment, fasting plasma before and after; type: in vivo, human; details: amlodipine 10 mg once a day, n = 7, control group
Method in brief: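 Multicentre, randomized, double-blinded study in adults with hypertension and obesity. Participants received amlodipine 10 mg once daily (n = 7) or sacubitril/valsartan 194 mg/206 mg once daily (n = 7) for 8 weeks. Plasma was sampled after an overnight fast before and after treatment. Glucagon was measured by validated 2-site enzyme immunoassay and L-amino acids by a commercial kit.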

atrial natriuretic peptide [ANP]
degradation of ANP by NEP ([1]; positive control, recombinant NEP, Supplementary Fig. 2A and 2B): NEP cleavage resulted in the formation of a known substrate (m/z 2585)

CCCCC(=O)N(Cc1ccc(-c2ccccc2-c2nnn[nH]2)cc1)[C@H](C(=O)O)C(C)C [valsartan]
effect on postprandial plasma concentrations of glucagon vs control [2]: no effect

CCOC(=O)[C@H](C)C[C@@H](Cc1ccc(-c2ccccc2)cc1)NC(=O)CCC(=O)O [sacubitril]
blood glucose or plasma concentrations of AAs, male mice [3]: without altering blood glucose or plasma concentrations of AAs | plasma concentrations of glucagon, male mice [3]: increased plasma concentrations of glucagon | plasma concentrations of urea, male mice [3]: did not increase plasma concentrations of urea | plasma concentrations of glucagon, water instead of AAs [4]: increased numerically | inhibition of NEP activity in mice [5]: ~ 60% | plasma AA iAUC in GLP-1^–/– mice ([6]; mean ± SD, vehicle 255 ± 118, P = .05): 376 ± 67 | augmenting effect on AA-stimulated glucagon levels in GLP-1R^+/+ mice ([6]; time point 15 minutes, P = .02): apparent only in littermate controls | glucagon response to AAs in GLP-1R^–/– mice ([6]; vs vehicle): did not, however, increase the glucagon response to AAs | blood glucose concentrations in response to an AA challenge in GLP-1R^–/– mice ([6]; vs vehicle, P = .03): increased blood glucose concentrations | bioavailability [7]: 60% | plasma concentrations of glucagon, coadministration with Ex9-39 vs Ex9-39 alone ([8]; sacubitril 0.7 nmol/g BW + Ex9-39 100 µg): increased plasma concentrations of glucagon more | plasma concentrations of amino acids vs vehicle ([8]; sacubitril 0.7 nmol/g BW oral): no effect on plasma concentrations of amino acids | blood glucose concentrations in response to an AA challenge ([8]; sacubitril 0.7 nmol/g BW oral, vs vehicle): no significant increase

CCOC(=O)C1=C(COCCN)NC(C)=C(C(=O)OC)C1c1ccccc1Cl (centres unmarked) [amlodipine]
plasma concentrations of glucose, glucagon, or AAs, after vs before [9]: no significant changes

C[C@H](C[C@@H](Cc1ccc(-c2ccccc2)cc1)NC(=O)CCC(=O)O)C(=O)O [sacubitrilat]
effect on NEP-induced ANP cleavage ([1]; sacubitrilat added): prevented by the addition of sacubitrilat
